Assay outcomes from PubChem.
Most compounds without a hit are left out; they make up all but 4% or so of the library.
OX1R antag-1: antagonists of human orexin 1 receptor (OX1R); AID 485270, 2010; Orexin/Hypocretin receptor type 1 (Homo sapiens), O43613; OX1R-expressing cells, FRET antagonist read-out; inhibition, % at 6.6 µM; hit rate 1.8% among 330,000; in the data active = inhibition mostly above about 38%, no sharp cut-off; inactive = mostly below about 40%;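 also: 0% = agonist challenge alone and 100% = reference antagonist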
Target sequence (O43613 whole entry, looked up): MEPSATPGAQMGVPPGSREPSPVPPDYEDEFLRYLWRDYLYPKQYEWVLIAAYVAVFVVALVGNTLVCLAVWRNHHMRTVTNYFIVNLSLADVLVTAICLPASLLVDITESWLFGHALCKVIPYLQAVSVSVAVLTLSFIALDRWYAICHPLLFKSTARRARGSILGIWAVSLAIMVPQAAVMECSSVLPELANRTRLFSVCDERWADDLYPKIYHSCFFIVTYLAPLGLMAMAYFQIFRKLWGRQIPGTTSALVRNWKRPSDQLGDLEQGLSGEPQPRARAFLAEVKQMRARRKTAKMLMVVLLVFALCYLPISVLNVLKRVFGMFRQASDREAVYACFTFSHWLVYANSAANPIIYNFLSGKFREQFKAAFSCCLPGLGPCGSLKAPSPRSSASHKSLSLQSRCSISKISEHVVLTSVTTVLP
CHO parental Ca: ATP-evoked calcium signal inhibitors, parental CHO, primary screen, counter-screen for OX1R antagonist project, cell-based, fluorescence, Fluo-8 calcium dye; parental CHO-K1, ATP-induced calcium, Fluo-8 fluorescence; inhibition, % at 5.6 µM; hit rate 0.63% among 330,000;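 active = inhibition above that plate's mean sample inhibition plus 3 SD, cut at about 26% in these data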;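 also: 0% = ATP-challenged DMSO wells and 100% = DMSO wells without ATP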
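material = parental CHO cells | also added = ATP as calcium-mobilizing challenge | dosing = single point at 5.6 µM | detection = intracellular calcium via Fluo-8 no-wash fluorescent dye | read-out = % inhibition | benchmarks = low control ATP plus DMSO, high control DMSO only | repeats = one well per compound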
OX1R antag-2: OX1R (HCRTR1) antagonists, primary screen, fluorescence, CHO/OX1R cells, Fluo-8 calcium, orexin A. Orexin/Hypocretin receptor type 1 (Homo sapiens), O43613. Fluo-8 calcium fluorescence. inhibition, % at 5 µM. hit rate 0.43% among 330,000. AID 434989, 2010;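 active = inhibition above its plate's threshold, mean inhibition of all tested compounds on the plate plus 3 SD, cut at about 37% in these data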;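 also: 0% = orexin A challenge wells and 100% = SB-334867-A antagonist wells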
TAAR1 agonist: human TAAR1 agonists, primary screen, Fluo-8 calcium fluorescence, CHO RD-HGA16 cells; hit rate 0.99% among 360,000; vehicle wells 0%, saturating PEA agonist 100%; activation, % at 3 µM; AID 624467, 2012; Trace amine-associated receptor 1 (Homo sapiens), Q96RJ0;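 active = activation above the mean activation of all test compounds in the run plus 3 SD, cut at about 38% in these data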
Target sequence (Q96RJ0 whole entry, looked up): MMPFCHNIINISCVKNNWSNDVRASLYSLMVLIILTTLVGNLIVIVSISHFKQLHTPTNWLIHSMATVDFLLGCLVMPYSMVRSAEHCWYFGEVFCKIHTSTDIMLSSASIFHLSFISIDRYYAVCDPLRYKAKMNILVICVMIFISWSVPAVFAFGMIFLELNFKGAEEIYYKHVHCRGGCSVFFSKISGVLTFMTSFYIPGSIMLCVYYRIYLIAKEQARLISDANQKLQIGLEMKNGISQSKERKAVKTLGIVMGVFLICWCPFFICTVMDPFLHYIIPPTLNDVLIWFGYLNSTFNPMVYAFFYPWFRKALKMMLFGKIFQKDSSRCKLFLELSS
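Signal – calcium-sensitive Fluo-8 signal, excitation 470-495, emission 515-575 nm · System – RD-HGA16 (CHO) cells co-expressing Gα16 and hTAAR1 · Incubation – 17-24 h seeding, 75 min 37 °C dye, 30 min RT · Compound dosing – 3 µM single concentration · Repeats – no replicates (n 1)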
TAAR1 antagonist: human TAAR1 antagonists, primary screen, Fluo-8 calcium fluorescence, CHO RD-HGA16 cells; Trace amine-associated receptor 1 (Homo sapiens), Q96RJ0; antagonist; inhibition, % at 3 µM; hit rate 1.5% among 360,000; AID 624466, 2012;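 active = inhibition above a per-plate cutoff, the mean inhibition of test compounds on that plate plus 3 SD, cut at about 49% in these data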;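 also: 0% = DMSO plus EC80 beta-PEA response and 100% = DMSO alone without agonist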
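Test system – hTAAR1-expressing CHO RD-HGA16 cells, Gα16-coupled · Also added – β-PEA at EC80 concentration, post-compound challenge · Compound – 3 µM, single point · Incubation – dye loading 75 min at 37 °C, then 30 min room temperature · Measured by – Fluo-8 intracellular calcium dye fluorescence, real-time kinetic reads · Benchmarks – vehicle and agonist controls · Replicates – singlicate, one well per test compound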
TAAR1 ag confirm: human TAAR1 agonists, retest of hits, confirmation, Fluo-8 calcium fluorescence, CHO RD-HGA16 cells; shares compounds with TAAR1 agonist; scaled: DMSO 0%, maximal phenethylamine 100%; activation, % at 3 µM; hit rate 82% among 2,400;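 active = activation above a cutoff set at the run's mean compound activation plus 3 SD, cut at about 39% in these data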
Ga16 ag counter: nonselective calcium mobilization agonists, CHO-Ga16 cells, counter-screen for hTAAR1 agonist project, cell-based, fluorescence, CHO-Ga16 parental line; hit rate 50% among 2,400; Fluo-8 calcium fluorescence; normalized to maximal ATP response, DMSO zero; shares compounds with TAAR1 agonist; activation, % at 3 µM;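 active = activation above the run cutoff, the mean activation over all tested wells plus 3 SD, cut at about 12% in these data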;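 also: 0% = DMSO wells and 100% = maximal ATP response on the peak over basal ratio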
TAAR1 desensitize: TAAR1 desensitization by agonist hits, confirmation, counter-screen for TAAR1 agonist project, cell-based, fluorescence, tachyphylaxis; shares compounds with TAAR1 agonist; CHO RD-HGA16 hTAAR1, Fluo-8 calcium, beta-PEA response inhibition; inhibition, % at 3 µM; hit rate 46% among 2,400;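 active = inhibition above the run cutoff, the mean inhibition of all test compounds plus 3 SD, cut at about 49% in these data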;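 also: beta-PEA stimulus applied at its EC80; loss of beta-PEA calcium signal after compound pretreatment read as receptor desensitization; 0% = DMSO with beta-PEA at EC80 and 100% = DMSO alone without agonist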
Ga16 nonsel ant: inhibition of ATP-evoked calcium response in CHO-Ga16 cells, counter-screen for TAAR1 agonist project, cell-based, fluorescence. shares compounds with TAAR1 agonist. CHO-Ga16 ATP-induced calcium, Fluo-8 fluorescence. inhibition, % at 3 µM. hit rate 39% among 2,400. AID 651952, 2012;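 active = inhibition above the plate's mean compound inhibition plus 3 SD, computed per plate, cut at about 22% in these data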;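 also: 0% = EC80 ATP with DMSO and 100% = DMSO wells without ATP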
An asterisk follows results filed as active.

Results for CCOc1ccc(-c2c(C(=O)N/N=C/c3ccc(C)cc3)nnn2-c2nonc2N)cc1 ?
OX1R antag-1: 15; CHO parental Ca: -22; OX1R antag-2: -46; TAAR1 agonist: 122*; TAAR1 antagonist: 34; TAAR1 ag confirm: 118*; Ga16 ag counter: 73*; TAAR1 desensitize: 76*; Ga16 nonsel ant: 48*

What do the screens show for `CCOc1ccc(NS(=O)(=O)c2ccc(C(=O)N3CCCCC3)cc2)cc1`?
OX1R antag-1: 0; CHO parental Ca: 10; OX1R antag-2: 5; TAAR1 agonist: 67*; TAAR1 antagonist: 42; TAAR1 ag confirm: 66*; Ga16 ag counter: 45*; TAAR1 desensitize: 39; Ga16 nonsel ant: 35*

How did c1ccc(CCn2nnnc2C(c2cccs2)N2CCN(Cc3ccc4c(c3)OCO4)CC2)cc1 (stereo not given) do in these assays?
OX1R antag-1: 12; CHO parental Ca: -8; OX1R antag-2: -24; TAAR1 agonist: 85*; TAAR1 antagonist: 73*; TAAR1 ag confirm: 95*; Ga16 ag counter: 1; TAAR1 desensitize: 89*; Ga16 nonsel ant: 3

How did O=C(Cc1ccccc1)NC(NCCc1ccccc1)C(Cl)(Cl)Cl (stereo not given) do in these assays?
OX1R antag-1: 21; CHO parental Ca: -5; OX1R antag-2: -9; TAAR1 agonist: 44*; TAAR1 antagonist: 9; TAAR1 ag confirm: 50*; Ga16 ag counter: 2; TAAR1 desensitize: 15; Ga16 nonsel ant: 8

Results for COc1cc(CN2CC(=O)N(c3cccc(Cl)c3C)C2=S)cc(OC)c1OC ?
OX1R antag-1: 27; CHO parental Ca: -7; OX1R antag-2: 13; TAAR1 agonist: 11; TAAR1 antagonist: 17

What do the screens show for `Cc1ccc(-c2c(C(=O)N/N=C/c3ccoc3)nnn2-c2nonc2N)cc1`?
OX1R antag-1: 13; CHO parental Ca: 1; OX1R antag-2: -9; TAAR1 agonist: 73*; TAAR1 antagonist: 20; TAAR1 ag confirm: 87*; Ga16 ag counter: 59*; TAAR1 desensitize: 14; Ga16 nonsel ant: 6

What do the screens show for `O=C(c1ccccc1)c1ccc(OCC(O)CNCc2cccc(Cl)c2)cc1` (stereo not given)?
TAAR1 agonist: 58*; TAAR1 antagonist: 7; TAAR1 ag confirm: 95*; Ga16 ag counter: 43*; TAAR1 desensitize: 60*; Ga16 nonsel ant: 40*

How did COc1cccc(/C=N/NC(=O)CSc2nnc(C)n2-c2ccccc2)c1O do in these assays?
OX1R antag-1: 23; CHO parental Ca: -13; OX1R antag-2: -16; TAAR1 agonist: 13; TAAR1 antagonist: -5

How did COc1ccc(C(=O)NC(=S)NNC(=O)c2ccc3ccccc3n2)cc1 do in these assays?
OX1R antag-1: 14; CHO parental Ca: -4; OX1R antag-2: -5; TAAR1 agonist: 51*; TAAR1 antagonist: -16; TAAR1 ag confirm: 89*; Ga16 ag counter: 69*; TAAR1 desensitize: 45; Ga16 nonsel ant: 37*

Results for COC(=O)N1Cc2ccnnc2CC1c1ccccc1-c1ccccc1 (stereo not given) ?
TAAR1 agonist: 1; TAAR1 antagonist: -6

What do the screens show for `COc1cc(CNn2c(C)n[nH]c2=S)cc(Br)c1OCc1ccc(F)cc1`?
OX1R antag-1: 29; CHO parental Ca: -7; OX1R antag-2: -20; TAAR1 agonist: 5; TAAR1 antagonist: 7

Results for CS(=O)(=O)N(Cc1ccccc1)c1ccc(C(=O)N2CCc3ccccc3C2)cc1 ?
OX1R antag-1: 8; CHO parental Ca: -9; OX1R antag-2: -30; TAAR1 agonist: 93*; TAAR1 antagonist: 91*; TAAR1 ag confirm: 101*; Ga16 ag counter: 8; TAAR1 desensitize: 97*; Ga16 nonsel ant: 25*

What do the screens show for `O=S(=O)(CCNCCc1ccccc1)NC1CCCCC1`?
TAAR1 agonist: 42*; TAAR1 antagonist: 13; TAAR1 ag confirm: 60*; Ga16 ag counter: 1; TAAR1 desensitize: 17; Ga16 nonsel ant: -2

Results for O=C(CC1CCCC1)N[C@@H](Cc1cccnc1)C(=O)N1CCC[C@H]1C(=O)NCCc1ccccc1Cl ?
TAAR1 agonist: 70*; TAAR1 antagonist: 78*; TAAR1 ag confirm: 87*; Ga16 ag counter: 13*; TAAR1 desensitize: 90*; Ga16 nonsel ant: 5

How did COCCNC(=O)c1cc2cc3ccc(OC)cc3nc2o1 do in these assays?
OX1R antag-1: 31; CHO parental Ca: -4; OX1R antag-2: 9; TAAR1 agonist: 0; TAAR1 antagonist: 1

What do the screens show for `COc1cccc(Nc2nc(C(N)Cc3ccc(C(F)(F)F)cc3)cs2)n1` (stereo not given)?
TAAR1 agonist: 60*; TAAR1 antagonist: 28; TAAR1 ag confirm: 52*; Ga16 ag counter: 38*; TAAR1 desensitize: 54*; Ga16 nonsel ant: 59*

What do the screens show for `CN(CCC#N)c1ccc(/C=C(\C#N)c2ccccn2)cc1`?
OX1R antag-1: 38; CHO parental Ca: -6; OX1R antag-2: -11; TAAR1 agonist: 86*; TAAR1 antagonist: 19; TAAR1 ag confirm: 3; Ga16 ag counter: 5; TAAR1 desensitize: 8; Ga16 nonsel ant: 10

How did O=C(CN1c2cccc3cccc(c23)S1(=O)=O)N1CCOCC1 do in these assays?
OX1R antag-1: 20; CHO parental Ca: -7; OX1R antag-2: -16; TAAR1 agonist: 4; TAAR1 antagonist: -7

How did CCOC(=O)CN1C(=O)S/C(=C/c2ccc(N3CCCCC3)o2)C1=O do in these assays?
OX1R antag-1: 31; CHO parental Ca: 0; OX1R antag-2: -12; TAAR1 agonist: 29; TAAR1 antagonist: 29
